Assay results from ChEMBL document CHEMBL4689842, “EUbOPEN Chemogenomics Library wave 1” (2021).

System: HEK-293T
Assay: Multiplex assay against HEK293T;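 as to Population Tubulin-Different-Phenotype (%): share of the cells with healthy nuclei that show this phenotype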
Assay type: toxicity, cell-based
Details: human
In short: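 Cells were classed with CellPathfinder machine-learning gating, first as Hoechst high-intensity objects or normal cells, then (normal cells) as healthy, pyknosed or fragmented nuclei, and finally (pyknosed cells) as mitotic or apoptotic. Staining of live cells at seeding used Hoechst33342, BioTracker Green Microtubule Cytoskeleton Dye, MitoTracker Red and Annexin V Alexa Fluor 680, with imaging on a CQ1 microscope at 37°C and 5% CO2 after compound addition. Tubulin, mitochondrial-mass and membrane-permeability phenotypes are per cents of healthy-nucleus cells.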

[1] = 12 h, 1 µM, compound concentration 1 uM, replicate 1
[2] = 12 h, 1 µM, compound concentration 1 uM, replicate 2
[3] = 12 h, 10 µM, compound concentration 10 uM, replicate 1
[4] = 12 h, 10 µM, compound concentration 10 uM, replicate 2
[5] = 24 h, 1 µM, compound concentration 1 uM, replicate 1
[6] = 24 h, 1 µM, compound concentration 1 uM, replicate 2
[7] = 24 h, 10 µM, compound concentration 10 uM, replicate 1
[8] = 24 h, 10 µM, compound concentration 10 uM, replicate 2
[9] = 48 h, 1 µM, compound concentration 1 uM, replicate 1
[10] = 48 h, 1 µM, compound concentration 1 uM, replicate 2
[11] = 48 h, 10 µM, compound concentration 10 uM, replicate 1
[12] = 48 h, 10 µM, compound concentration 10 uM, replicate 2

## Cc1ccc(S(=O)(=O)NC2c3ccccc3Oc3ccccc32)cc1
[1]
  Population Apoptotic (%): 46%
  Population Fragmented Nuclei (%): 11%
  Population Healthy Nuclei (%): 44%
  Population Hoechst High Intensity Objects (%): 11%
  Population Membrane Permeable-Phenotype (%): 2%
  Population Mitochondria Different-Phenotype (%): 64%
  Population Mitotic Cells (%): 53%
  Population Normal (%): 88%
  Population Pyknosed Nuclei (%): 44%
  Population Tubulin-Different-Phenotype (%): 27%
  Total Cell Count: 362
[2]
  Population Apoptotic (%): 21%
  Population Fragmented Nuclei (%): 5%
  Population Healthy Nuclei (%): 49%
  Population Hoechst High Intensity Objects (%): 2%
  Population Membrane Permeable-Phenotype (%): 17%
  Population Mitochondria Different-Phenotype (%): 9%
  Population Mitotic Cells (%): 78%
  Population Normal (%): 97%
  Population Pyknosed Nuclei (%): 45%
  Population Tubulin-Different-Phenotype (%): 22%
  Total Cell Count: 179
[3]
  Population Apoptotic (%): 59%
  Population Fragmented Nuclei (%): 32%
  Population Healthy Nuclei (%): 37%
  Population Hoechst High Intensity Objects (%): 11%
  Population Membrane Permeable-Phenotype (%): 3%
  Population Mitochondria Different-Phenotype (%): 86%
  Population Mitotic Cells (%): 40%
  Population Normal (%): 88%
  Population Pyknosed Nuclei (%): 30%
  Population Tubulin-Different-Phenotype (%): 74%
  Total Cell Count: 398
[4]
  Population Apoptotic (%): 16%
  Population Fragmented Nuclei (%): 33%
  Population Healthy Nuclei (%): 34%
  Population Hoechst High Intensity Objects (%): 5%
  Population Membrane Permeable-Phenotype (%): 12%
  Population Mitochondria Different-Phenotype (%): 33%
  Population Mitotic Cells (%): 83%
  Population Normal (%): 94%
  Population Pyknosed Nuclei (%): 31%
  Population Tubulin-Different-Phenotype (%): 49%
  Total Cell Count: 307
[5]
  Population Apoptotic (%): 41%
  Population Fragmented Nuclei (%): 10%
  Population Healthy Nuclei (%): 47%
  Population Hoechst High Intensity Objects (%): 13%
  Population Membrane Permeable-Phenotype (%): 4%
  Population Mitochondria Different-Phenotype (%): 55%
  Population Mitotic Cells (%): 58%
  Population Normal (%): 86%
  Population Pyknosed Nuclei (%): 41%
  Population Tubulin-Different-Phenotype (%): 41%
  Total Cell Count: 392
[6]
  Population Apoptotic (%): 22%
  Population Fragmented Nuclei (%): 8%
  Population Healthy Nuclei (%): 55%
  Population Hoechst High Intensity Objects (%): 1%
  Population Membrane Permeable-Phenotype (%): 23%
  Population Mitochondria Different-Phenotype (%): 12%
  Population Mitotic Cells (%): 77%
  Population Normal (%): 98%
  Population Pyknosed Nuclei (%): 36%
  Population Tubulin-Different-Phenotype (%): 29%
  Total Cell Count: 239
[7]
  Population Apoptotic (%): 55%
  Population Fragmented Nuclei (%): 13%
  Population Healthy Nuclei (%): 55%
  Population Hoechst High Intensity Objects (%): 10%
  Population Membrane Permeable-Phenotype (%): 7%
  Population Mitochondria Different-Phenotype (%): 68%
  Population Mitotic Cells (%): 45%
  Population Normal (%): 89%
  Population Pyknosed Nuclei (%): 30%
  Population Tubulin-Different-Phenotype (%): 55%
  Total Cell Count: 362
[8]
  Population Apoptotic (%): 17%
  Population Fragmented Nuclei (%): 11%
  Population Healthy Nuclei (%): 52%
  Population Hoechst High Intensity Objects (%): 3%
  Population Membrane Permeable-Phenotype (%): 9%
  Population Mitochondria Different-Phenotype (%): 31%
  Population Mitotic Cells (%): 82%
  Population Normal (%): 96%
  Population Pyknosed Nuclei (%): 36%
  Population Tubulin-Different-Phenotype (%): 47%
  Total Cell Count: 283
[9]
  Population Apoptotic (%): 34%
  Population Fragmented Nuclei (%): 18%
  Population Healthy Nuclei (%): 46%
  Population Hoechst High Intensity Objects (%): 12%
  Population Membrane Permeable-Phenotype (%): 2%
  Population Mitochondria Different-Phenotype (%): 26%
  Population Mitotic Cells (%): 65%
  Population Normal (%): 87%
  Population Pyknosed Nuclei (%): 35%
  Population Tubulin-Different-Phenotype (%): 28%
  Total Cell Count: 465
[10]
  Population Apoptotic (%): 13%
  Population Fragmented Nuclei (%): 8%
  Population Healthy Nuclei (%): 78%
  Population Hoechst High Intensity Objects (%): 3%
  Population Membrane Permeable-Phenotype (%): 11%
  Population Mitochondria Different-Phenotype (%): 3%
  Population Mitotic Cells (%): 86%
  Population Normal (%): 96%
  Population Pyknosed Nuclei (%): 12%
  Total Cell Count: 466
[11]
  Population Apoptotic (%): 36%
  Population Fragmented Nuclei (%): 13%
  Population Healthy Nuclei (%): 66%
  Population Hoechst High Intensity Objects (%): 8%
  Population Membrane Permeable-Phenotype (%): 2%
  Population Mitochondria Different-Phenotype (%): 27%
  Population Mitotic Cells (%): 63%
  Population Normal (%): 91%
  Population Pyknosed Nuclei (%): 20%
  Population Tubulin-Different-Phenotype (%): 38%
  Total Cell Count: 453
[12]
  Population Apoptotic (%): 12%
  Population Fragmented Nuclei (%): 4%
  Population Healthy Nuclei (%): 73%
  Population Hoechst High Intensity Objects (%): 2%
  Population Membrane Permeable-Phenotype (%): 6%
  Population Mitochondria Different-Phenotype (%): 20%
  Population Mitotic Cells (%): 87%
  Population Normal (%): 97%
  Population Pyknosed Nuclei (%): 22%
  Population Tubulin-Different-Phenotype (%): 45%
  Total Cell Count: 374
